According to ChEMBL document CHEMBL1817666, “Bicephalic amphiphile architecture affects antibacterial activity” (2011):
Calls of active or inactive are those of the source. No cut-off for these calls is given here.

Experiments:
Format in all cases: functional
Pseudomonas aeruginosa [1] = assay: Antibacterial activity against 5 x 10^5 CFU/mL Pseudomonas aeruginosa Boston 41501 ATCC 27853 after 72 hrs by CLSI M07-A8 broth microdilution method
Outline: (§1)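 Broth microdilution in Mueller-Hinton broth at 37 °C. Serially diluted compound added in triplicate wells, then overnight culture diluted to about 5 × 10⁶ cfu/mL inoculum, giving 5 × 10⁵ cfu/well. Inoculum checked by serial dilution and plating. Plates incubated 72 h at 37 °C. MIC is the lowest concentration with no growth visible by eye. At least 3 repeats per organism.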

Staphylococcus aureus [2] = assay: Antibacterial activity against 5 x 10^5 CFU/mL Staphylococcus aureus subsp. aureus ATCC 29213 after 72 hrs by CLSI M07-A8 broth microdilution method; outline: as §1
Escherichia coli [3] = assay: Antibacterial activity against 5 x 10^5 CFU/mL Escherichia coli ATCC 25922 after 72 hrs by CLSI M07-A8 broth microdilution method; outline: as §1
Pseudomonas aeruginosa [4] = assay: Antibacterial activity against 5 x 10^5 CFU/mL Pseudomonas aeruginosa Boston 41501 ATCC 27853 incubated for 72 hrs followed by growing of cells on trypticase soy agar plate for 24 hrs by CLSI M07-A8 broth microdilution method
Outline: (§2)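 After the 72 h, 37 °C Mueller-Hinton microdilution (5 × 10⁵ cfu/well, triplicate wells), 100 µl from each triplicate set is plated on trypticase soy agar and incubated 24 h. MBC is the lowest concentration giving no colonies. At least 3 repeats per organism.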

Escherichia coli [5] = assay: Antibacterial activity against 5 x 10^5 CFU/mL Escherichia coli ATCC 25922 incubated for 72 hrs followed by growing of cells on trypticase soy agar plate for 24 hrs by CLSI M07-A8 broth microdilution method; outline: as §2
Enterococcus faecalis [6] = assay: Antibacterial activity against 5 x 10^5 CFU/mL Enterococcus faecalis ATCC 29212 incubated for 72 hrs followed by growing of cells on trypticase soy agar plate for 24 hrs by CLSI M07-A8 broth microdilution method; outline: as §2
Enterococcus faecalis [7] = assay: Antibacterial activity against 5 x 10^5 CFU/mL Enterococcus faecalis ATCC 29212 after 72 hrs by CLSI M07-A8 broth microdilution method; outline: as §1
Staphylococcus aureus [8] = assay: Antibacterial activity against 5 x 10^5 CFU/mL Staphylococcus aureus subsp. aureus ATCC 29213 incubated for 72 hrs followed by growing of cells on trypticase soy agar plate for 24 hrs by CLSI M07-A8 broth microdilution method; outline: as §2
Enterococcus faecalis [9] = assay: Antibacterial activity against 2.5 x 10^6 CFU/mL Enterococcus faecalis ATCC 29212 assessed as time required for bacterial killing at 100 uM by microscopy based bacterial killing assay
Escherichia coli [10] = assay: Antibacterial activity against 2.5 x 10^6 CFU/mL Escherichia coli ATCC 25922 assessed as time required for bacterial killing at 100 uM by microscopy based bacterial killing assay
Staphylococcus aureus [11] = assay: Antibacterial activity against 2.5 x 10^6 CFU/mL Staphylococcus aureus subsp. aureus ATCC 29213 assessed as time required for bacterial killing at 100 uM by microscopy based bacterial killing assay

## CCCCCCCCCCCCOS(=O)(=O)[O-].[Na+] [SODIUM LAURYL SULFATE]
Pseudomonas aeruginosa [1]; Boston 41501 ATCC 27853, 72 h
  MIC: > 500 µM
Staphylococcus aureus [2]; ATCC 29213, 72 h
  MIC: 250 µM
Escherichia coli [3]; ATCC 25922, 72 h
  MIC: > 500 µM
Pseudomonas aeruginosa [4]
  MBC: > 500 µM
Escherichia coli [5]
  MBC: > 500 µM
Enterococcus faecalis [6]
  MBC: 500 µM
Enterococcus faecalis [7]; ATCC 29212, 72 h
  MIC: 500 µM
Staphylococcus aureus [8]
  MBC: 250 µM

## CCCCCCCCCCCCOc1cc(C[N+](C)(C)C)ccc1C[N+](C)(C)C
Pseudomonas aeruginosa [1]; Boston 41501 ATCC 27853, 72 h
  MIC: > 500 µM
Staphylococcus aureus [2]; ATCC 29213, 72 h
  MIC: 31 µM
Enterococcus faecalis [9]
  Activity: inactive
Escherichia coli [3]; ATCC 25922, 72 h
  MIC: 500 µM
Pseudomonas aeruginosa [4]
  MBC: > 500 µM
Escherichia coli [5]
  MBC: 500 µM
Enterococcus faecalis [6]
  MBC: 125 µM
Enterococcus faecalis [7]; ATCC 29212, 72 h
  MIC: 125 µM
Escherichia coli [10]
  Activity: inactive
Staphylococcus aureus [8]
  MBC: 31 µM
Staphylococcus aureus [11]
  Activity: inactive

## CCCCCCCCCCOc1ccc(C[N+](C)(C)C)cc1.[Br-]
Pseudomonas aeruginosa [1]; Boston 41501 ATCC 27853, 72 h
  MIC: 250 µM
Staphylococcus aureus [2]; ATCC 29213, 72 h
  MIC: 8 µM
Enterococcus faecalis [9]
  Time: 0.5 h
Escherichia coli [3]; ATCC 25922, 72 h
  MIC: 63 µM
Pseudomonas aeruginosa [4]
  MBC: 250 µM
Escherichia coli [5]
  MBC: 63 µM
Enterococcus faecalis [6]
  MBC: 16 µM
Enterococcus faecalis [7]; ATCC 29212, 72 h
  MIC: 16 µM
Escherichia coli [10]
  Time: 0.5 h
Staphylococcus aureus [8]
  MBC: 8 µM
Staphylococcus aureus [11]
  Time: 0.5 h

## CCCCCCCCCCCCCCCCOc1cc(C[N+](C)(C)C)cc(C[N+](C)(C)C)c1.[Br-].[Br-]
Pseudomonas aeruginosa [1]; Boston 41501 ATCC 27853, 72 h
  MIC: 125 µM
Staphylococcus aureus [2]; ATCC 29213, 72 h
  MIC: 8 µM
Enterococcus faecalis [9]
  Time: 0.25 h
Escherichia coli [3]; ATCC 25922, 72 h
  MIC: 63 µM
Pseudomonas aeruginosa [4]
  MBC: 125 µM
Escherichia coli [5]
  MBC: 63 µM
Enterococcus faecalis [6]
  MBC: 31 µM
Enterococcus faecalis [7]; ATCC 29212, 72 h
  MIC: 31 µM
Escherichia coli [10]
  Time: 0.25 h
Staphylococcus aureus [8]
  MBC: 8 µM
Staphylococcus aureus [11]
  Time: 0.25 h

## CCCCCCCCCCCCCCOc1ccc(C[N+](C)(C)C)cc1C[N+](C)(C)C.[Br-].[Br-]
Pseudomonas aeruginosa [1]; Boston 41501 ATCC 27853, 72 h
  MIC: 125 µM
Staphylococcus aureus [2]; ATCC 29213, 72 h
  MIC: 6 µM
Enterococcus faecalis [9]
  Time: 2 h
Escherichia coli [3]; ATCC 25922, 72 h
  MIC: 31 µM
Pseudomonas aeruginosa [4]
  MBC: 125 µM
Escherichia coli [5]
  MBC: 31 µM
Enterococcus faecalis [6]
  MBC: 16 µM
Enterococcus faecalis [7]; ATCC 29212, 72 h
  MIC: 16 µM
Escherichia coli [10]
  Time: 1 h
Staphylococcus aureus [8]
  MBC: 6 µM
Staphylococcus aureus [11]
  Time: 1 h

## CCCCCCCCCCOc1cc(C[N+](C)(C)C)ccc1C[N+](C)(C)C
Pseudomonas aeruginosa [1]; Boston 41501 ATCC 27853, 72 h
  MIC: > 500 µM
Staphylococcus aureus [2]; ATCC 29213, 72 h
  MIC: 250 µM
Enterococcus faecalis [9]
  Activity: inactive
Escherichia coli [3]; ATCC 25922, 72 h
  MIC: > 500 µM
Pseudomonas aeruginosa [4]
  MBC: > 500 µM
Escherichia coli [5]
  MBC: > 500 µM
Enterococcus faecalis [6]
  MBC: 500 µM
Enterococcus faecalis [7]; ATCC 29212, 72 h
  MIC: 500 µM
Escherichia coli [10]
  Activity: inactive
Staphylococcus aureus [8]
  MBC: 250 µM
Staphylococcus aureus [11]
  Activity: inactive

## CCCCCCCCCCCCCCOc1cccc(C[N+](C)(C)C)c1C[N+](C)(C)C.[Br-].[Br-]
Pseudomonas aeruginosa [1]; Boston 41501 ATCC 27853, 72 h
  MIC: 125 µM
Staphylococcus aureus [2]; ATCC 29213, 72 h
  MIC: 6 µM
Enterococcus faecalis [9]
  Time: 24 h
Escherichia coli [3]; ATCC 25922, 72 h
  MIC: 63 µM
Pseudomonas aeruginosa [4]
  MBC: 125 µM
Escherichia coli [5]
  MBC: 63 µM
Enterococcus faecalis [6]
  MBC: 31 µM
Enterococcus faecalis [7]; ATCC 29212, 72 h
  MIC: 31 µM
Escherichia coli [10]
  Time: 0.5 h
Staphylococcus aureus [8]
  MBC: 6 µM
Staphylococcus aureus [11]
  Time: 1 h

## CCCCCCCCCCCC[N+](C)(C)C
Pseudomonas aeruginosa [1]; Boston 41501 ATCC 27853, 72 h
  MIC: > 500 µM
Staphylococcus aureus [2]; ATCC 29213, 72 h
  MIC: 63 µM
Escherichia coli [3]; ATCC 25922, 72 h
  MIC: 250 µM
Pseudomonas aeruginosa [4]
  MBC: > 500 µM
Escherichia coli [5]
  MBC: 250 µM
Enterococcus faecalis [6]
  MBC: 125 µM
Enterococcus faecalis [7]; ATCC 29212, 72 h
  MIC: 125 µM
Staphylococcus aureus [8]
  MBC: 63 µM

## N,N,N-trimethylhexadecan-1-aminium bromide
Pseudomonas aeruginosa [1]
  MIC: > 500 µM
Staphylococcus aureus [2]
  MIC: 4 µM
Escherichia coli [3]
  MIC: 63 µM
Pseudomonas aeruginosa [4]
  MBC: > 500 µM
Escherichia coli [5]
  MBC: 63 µM
Enterococcus faecalis [6]
  MBC: 4 µM
Enterococcus faecalis [7]
  MIC: 4 µM
Staphylococcus aureus [8]
  MBC: 4 µM

## CCCCCCCCCCCCCCCCOc1cc(C[N+](C)(C)C)ccc1C[N+](C)(C)C.[Br-].[Br-]
Pseudomonas aeruginosa [1]; Boston 41501 ATCC 27853, 72 h
  MIC: 125 µM
Staphylococcus aureus [2]; ATCC 29213, 72 h
  MIC: 16 µM
Enterococcus faecalis [9]
  Activity: inactive
Escherichia coli [3]; ATCC 25922, 72 h
  MIC: 63 µM
Pseudomonas aeruginosa [4]
  MBC: 125 µM
Escherichia coli [5]
  MBC: 63 µM
Enterococcus faecalis [6]
  MBC: 50 µM
Enterococcus faecalis [7]; ATCC 29212, 72 h
  MIC: 50 µM
Escherichia coli [10]
  Time: 2 h
Staphylococcus aureus [8]
  MBC: 16 µM
Staphylococcus aureus [11]
  Time: 24 h

## CCCCCCCCCCCCCCOc1cc(C[N+](C)(C)C)cc(C[N+](C)(C)C)c1.[Br-].[Br-]
Pseudomonas aeruginosa [1]; Boston 41501 ATCC 27853, 72 h
  MIC: 63 µM
Staphylococcus aureus [2]; ATCC 29213, 72 h
  MIC: 4 µM
Enterococcus faecalis [9]
  Time: 0.25 h
Escherichia coli [3]; ATCC 25922, 72 h
  MIC: 31 µM
Pseudomonas aeruginosa [4]
  MBC: 63 µM
Escherichia coli [5]
  MBC: 31 µM
Enterococcus faecalis [6]
  MBC: 31 µM
Enterococcus faecalis [7]; ATCC 29212, 72 h
  MIC: 31 µM
Escherichia coli [10]
  Time: 1 h
Staphylococcus aureus [8]
  MBC: 4 µM
Staphylococcus aureus [11]
  Time: 0.25 h

## CCCCCCCCCCCCCCOc1cc(C[N+](C)(C)C)ccc1C[N+](C)(C)C.[Br-].[Br-]
Pseudomonas aeruginosa [1]; Boston 41501 ATCC 27853, 72 h
  MIC: 250 µM
Staphylococcus aureus [2]; ATCC 29213, 72 h
  MIC: 16 µM
Enterococcus faecalis [9]
  Time: 48 h
Escherichia coli [3]; ATCC 25922, 72 h
  MIC: 63 µM
Pseudomonas aeruginosa [4]
  MBC: 250 µM
Escherichia coli [5]
  MBC: 63 µM
Enterococcus faecalis [6]
  MBC: 31 µM
Enterococcus faecalis [7]; ATCC 29212, 72 h
  MIC: 31 µM
Escherichia coli [10]
  Time: 72 h
Staphylococcus aureus [8]
  MBC: 16 µM
Staphylococcus aureus [11]
  Time: 48 h

## CCCCCCCCCCCCCCOc1c(C[N+](C)(C)C)cccc1C[N+](C)(C)C.[Br-].[Br-]
Pseudomonas aeruginosa [1]; Boston 41501 ATCC 27853, 72 h
  MIC: 500 µM
Staphylococcus aureus [2]; ATCC 29213, 72 h
  MIC: 16 µM
Enterococcus faecalis [9]
  Activity: inactive
Escherichia coli [3]; ATCC 25922, 72 h
  MIC: 125 µM
Pseudomonas aeruginosa [4]
  MBC: 500 µM
Escherichia coli [5]
  MBC: 125 µM
Enterococcus faecalis [6]
  MBC: 50 µM
Enterococcus faecalis [7]; ATCC 29212, 72 h
  MIC: 50 µM
Escherichia coli [10]
  Activity: inactive
Staphylococcus aureus [8]
  MBC: 16 µM
Staphylococcus aureus [11]
  Time: 48 h

## CCCCCCCCCCCCCCOc1ccc(C[N+](C)(C)C)cc1.[Br-]
Pseudomonas aeruginosa [1]; Boston 41501 ATCC 27853, 72 h
  MIC: > 500 µM
Staphylococcus aureus [2]; ATCC 29213, 72 h
  MIC: 6 µM
Enterococcus faecalis [9]
  Time: 0.25 h
Escherichia coli [3]; ATCC 25922, 72 h
  MIC: > 500 µM
Pseudomonas aeruginosa [4]
  MBC: > 500 µM
Escherichia coli [5]
  MBC: > 500 µM
Enterococcus faecalis [6]
  MBC: 16 µM
Enterococcus faecalis [7]; ATCC 29212, 72 h
  MIC: 16 µM
Escherichia coli [10]
  Activity: inactive
Staphylococcus aureus [8]
  MBC: 6 µM
Staphylococcus aureus [11]
  Time: 0.25 h

## CCCCCCCCCCCCCCCCCCOc1cc(C[N+](C)(C)C)ccc1C[N+](C)(C)C.[Br-].[Br-]
Pseudomonas aeruginosa [1]; Boston 41501 ATCC 27853, 72 h
  MIC: 250 µM
Staphylococcus aureus [2]; ATCC 29213, 72 h
  MIC: 16 µM
Enterococcus faecalis [9]
  Time: 0.25 h
Escherichia coli [3]; ATCC 25922, 72 h
  MIC: 63 µM
Pseudomonas aeruginosa [4]
  MBC: 250 µM
Escherichia coli [5]
  MBC: 63 µM
Enterococcus faecalis [6]
  MBC: 31 µM
Enterococcus faecalis [7]; ATCC 29212, 72 h
  MIC: 31 µM
Escherichia coli [10]
  Time: 0.5 h
Staphylococcus aureus [8]
  MBC: 16 µM
Staphylococcus aureus [11]
  Time: 0.25 h
